# Active and inactive are the calls of the source.
# Columns and labels:
# Cannabinoid receptor [1] = target: T1, Cannabinoid receptor (Rattus norvegicus, UniProt Q9QZN9+P20272); assay: Displacement of [3H]JWH-018 from CB1R/CB2R in Wistar rat brain membranes after 60 mins by liquid scintillation analysis; format: cell membranes
# Mu-type opioid receptor [2] = target: T2, Mu-type opioid receptor (Rattus norvegicus, UniProt P33535); assay: Agonist activity at MOR in Wistar rat brain membranes in presence of naloxone after 60 mins by [35S]-GTPgammaS binding assay; format: functional, cell membranes
# Outline: (§1)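 Rat brain membranes (30 µg protein/tube) incubated 60 min at 30 °C with 0.05 nM [35S]GTPγS and ligand at 10^-10–10^-5 M. Buffer: 50 mM Tris-HCl pH 7.4 with 30 µM GDP, 100 mM NaCl, 3 mM MgCl2, 1 mM EGTA. Nonspecific binding taken with 10 µM GTPγS; basal set as 100%. Filtration and scintillation counting; n≥3.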
# [3] = target: Cannabinoid receptor 1 (Rattus norvegicus) (UniProt P20272); assay: Agonist activity at CB1R in Wistar rat brain membranes at 10 uM in presence of rimonabant after 60 mins by [35S]-GTPgammaS binding assay relative to control; format: functional, cell membranes
# Outline: as §1, with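 “EGTA. […]” for “EGTA.”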
# Rattus norvegicus [4] = assay: Effect on nociception of the contralateral paw in rat model of sodium iodoacetate-induced osteoarthritis paw withdrawal threshold in late phase at 20 ug administered as intrathecal injection measured after 60 to 90 mins by Von Frey test (reference value: 43 +/- 3.4 g); format: organism-based; settings: in vivo, icv_or_intrathecal
# Mus musculus = assay: Antinociceptive activity in CD-1 mouse assessed as increase in thermal latency at 10 mg/kg, iv after 15 to 120 mins by hot plate technique; format: functional, organism-based
# Outline: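 Male CD-1 mice (25 g) given 10 mg/kg i.v. in 10 mL/kg; vehicle saline with 5% DMSO. Hot plate held at 55.0 °C. Latency to paw lick or jump, cut-off 60 s, read at 15–120 min. Baseline is the mean of three pre-test readings. Data given as %MPE; n=6/group.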
# [5] = target: Mu-type opioid receptor (Rattus norvegicus) (UniProt P33535); assay: Agonist activity at MOR in Wistar rat brain membranes at 10 uM in presence of naloxone after 60 mins by [35S]-GTPgammaS binding assay relative to control; format: functional, cell membranes; outline: as §1
# Rattus norvegicus [6] = assay: Effect on nociception of the contralateral paw in rat model of sodium iodoacetate-induced osteoarthritis paw withdrawal threshold in early phase at 20 ug administered as intrathecal injection measured up to 45 mins by Von Frey test (reference value: 44 +/- 2.4 g); format: organism-based; settings: in vivo, icv_or_intrathecal, 0.75 h
# Rattus norvegicus [7] = species: Rattus norvegicus; settings: Wistar, Brain, Membranes, at 10 µM
# Cannabinoid receptor 2 = target: T3, Cannabinoid receptor 2 (Rattus norvegicus, UniProt Q9QZN9); assay: Agonist activity at CB2R in Wistar rat brain membranes in presence of AM630 after 60 mins by [35S]-GTPgammaS binding assay; format: functional, cell membranes
# T3 sequence (Q9QZN9 whole entry): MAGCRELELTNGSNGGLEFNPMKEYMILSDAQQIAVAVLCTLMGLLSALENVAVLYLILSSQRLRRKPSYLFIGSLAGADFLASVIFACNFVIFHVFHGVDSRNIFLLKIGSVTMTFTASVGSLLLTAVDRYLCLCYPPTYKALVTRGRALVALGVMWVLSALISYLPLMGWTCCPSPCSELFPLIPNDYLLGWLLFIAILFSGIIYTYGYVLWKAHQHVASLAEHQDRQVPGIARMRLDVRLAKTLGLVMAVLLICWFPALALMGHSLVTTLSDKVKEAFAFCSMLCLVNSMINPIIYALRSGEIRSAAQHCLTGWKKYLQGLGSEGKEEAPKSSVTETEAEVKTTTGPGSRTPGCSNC
# Outline: as §1, with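 “EGTA. […]” for “EGTA.”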
# [8] = target: Delta-type opioid receptor (Rattus norvegicus, UniProt P33533); assay: Displacement of [3H]Ile5,6-deltorphin-2 from DOR in Wistar rat brain membranes after 60 mins by liquid scintillation analysis; format: cell membranes
# Rattus norvegicus [9] = species: Rattus norvegicus; assay: Agonist activity at MOR/CB1R/CB2R in Wistar rat brain membranes after 60 mins by [35S]-GTPgammaS binding assay relative to control; format: cell membranes
# Outline: as §1, with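 “EGTA. […]” for “EGTA.”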
# Rattus norvegicus [10] = assay: Antiallodynic activity in sodium iodoacetate-induced rat model of osteoarthritis assessed as increase in maximum effect in early phase at 20 ug administered as intrathecal injection measured up to 45 mins by Von Frey test; format: functional, organism-based
# [11] = target: Kappa-type opioid receptor (Cavia porcellus, UniProt P41144); format: cell membranes, Brain, Membranes
# Mu-type opioid receptor [12] = target: T2, Mu-type opioid receptor; assay: Displacement of [3H]DAMGO from MOR in Wistar rat brain membranes after 60 mins by liquid scintillation analysis; format: cell membranes
# Cannabinoid receptor 1 = Cannabinoid receptor 1 (Rattus norvegicus, UniProt P20272); assay: Agonist activity at CB1R in Wistar rat brain membranes in presence of rimonabant after 60 mins by [35S]-GTPgammaS binding assay; format: functional, cell membranes
# Outline: as §1, with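 “EGTA. […]” for “EGTA.”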
# Rattus norvegicus [13] = species: Rattus norvegicus; assay: Agonist activity at MOR/CB1R/CB2R in Wistar rat brain membranes at 10 uM in presence of naloxone,rimonabant and AM630 after 60 mins by [35S]-GTPgammaS binding assay relative to control; format: cell membranes
# Outline: as §1, with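 “EGTA. […]” for “EGTA.”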
# [14] = Agonist activity at MOR/CB1R/CB2R receptor in Wistar rat brain membranes after 60 mins by [35S]-GTPgammaS binding assay; format: cell membranes
# [15] = target: T4, Cannabinoid receptor 2 (Rattus norvegicus) (UniProt Q9QZN9); assay: Agonist activity at CB2R in Wistar rat brain membranes at 10 uM in presence of AM630 after 60 mins by [35S]-GTPgammaS binding assay relative to control; format: functional, cell membranes
# T4 sequence (whole entry): T3 sequence (Q9QZN9 whole entry)
# Outline: as §1, with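 “EGTA. […]” for “EGTA.”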
# Cannabinoid receptor [16] = target: T1, Cannabinoid receptor; format: cell membranes, Wistar, Brain, Membranes
# [17] = target: T5, Cannabinoid receptor (Rattus norvegicus) (UniProt Q9QZN9+P20272); assay: Displacement of [3H]JWH-018 from CB1R/CB2R in Wistar rat brain membranes at 10 uM by liquid scintillation analysis relative to control; format: cell membranes
# Outline: (§2)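 Whole rat brain membranes (cerebellum removed; 0.3–0.5 mg/mL protein) in 50 mM Tris-HCl pH 7.4 with 2.5 mM EGTA, 5 mM MgCl2 and 0.5 mg/mL fatty-acid-free BSA, 30 °C. Kinetics used 0.6 nM [3H]JWH-018: association over 0–90 min, dissociation started with 10 µM JWH-018 after 60 min. Saturation over 0.5–35 nM. Competitors at 10^-11–10^-5 M, 60 min. Nonspecific binding with 10 µM JWH-018. Filtration onto PEI-soaked GF/B filters; n≥3.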
# Cannabinoid receptor [18] = target: T1, Cannabinoid receptor; assay: Displacement of [3H]JWH-018 from CB1R/CB2R in Wistar rat brain membranes assessed as dissociation constant by liquid scintillation analysis; format: cell membranes; outline: as §2
# Cannabinoid receptor [19] = target: T1, Cannabinoid receptor; assay: Agonist activity at CB1R/CB2R in Wistar rat brain membranes after 60 mins by [35S]-GTPgammaS binding assay; format: functional, cell membranes
# Outline: as §1, with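 “EGTA. […]” for “EGTA.”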
# Cannabinoid receptor [20] = target: T1, Cannabinoid receptor; assay: (§3) Displacement of [3H]JWH-018 from CB1R/CB2R in Wistar rat brain membranes assessed as dissociation rate constant at 10 uM by liquid scintillation analysis; format: cell membranes; outline: as §2
# [21] = target: T5, Cannabinoid receptor (Rattus norvegicus); assay: as §3; format: cell membranes; outline: as §2
# [22] = target: T5, Cannabinoid receptor (Rattus norvegicus); assay: Agonist activity at CB1R/CB2R in Wistar rat brain membranes after 60 mins by [35S]-GTPgammaS binding assay relative to control; format: functional, cell membranes
# Outline: as §1, with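 “EGTA. […]” for “EGTA.”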
# [23] = target: T5, Cannabinoid receptor (Rattus norvegicus); assay: Displacement of [3H]JWH-018 from CB1R/CB2R in Wistar rat brain membranes assessed as maximum efficacy at 10 uM by liquid scintillation analysis; format: cell membranes; outline: as §2
# [24] = target: T5, Cannabinoid receptor (Rattus norvegicus); assay: Displacement of [3H]JWH-018 from CB1R/CB2R in Wistar rat brain membranes assessed as specific binding at 10 uM up to 90 mins by liquid scintillation analysis relative to control; format: cell membranes; outline: as §2
# [25] = target: T5, Cannabinoid receptor (Rattus norvegicus); assay: Displacement of [3H]JWH-018 from CB1R/CB2R in Wistar rat brain membranes assessed as pseudo-first order rate constant at 10 uM up to 90 mins by liquid scintillation analysis; format: cell membranes; outline: as §2
# Rattus norvegicus [26] = assay: Antiallodynic activity in sodium iodoacetate-induced rat model of osteoarthritis assessed as increase in maximum effect in early phase at 7 ug administered as intrathecal injection measured up to 45 mins by Von Frey test; format: functional, organism-based
# Rattus norvegicus [27] = assay: Effect on nociception of the contralateral paw in rat model of sodium iodoacetate-induced osteoarthritis assessed as paw withdrawal threshold in early phase at 7 ug administered as intrathecal injection measured up to 45 mins by Von Frey test (reference value: 44 +/- 2.4 g); format: ADME, organism-based; settings: in vivo, icv_or_intrathecal, 0.75 h
# Mu-type opioid receptor [28] = target: T2, Mu-type opioid receptor; assay: Agonist activity at MOR in Wistar rat brain membranes after 60 mins by [35S]-GTPgammaS binding assay; format: functional, cell membranes
# Rattus norvegicus [29] = assay: Effect on nociception of the contralateral paw in rat model of sodium iodoacetate-induced osteoarthritis assessed as paw withdrawal threshold in late phase at 7 ug administered as intrathecal injection measured after 60 to 90 mins by Von Frey test (reference value: 43 +/- 3.4 g); format: ADME, organism-based; settings: in vivo, icv_or_intrathecal
# T5 sequence (P20272 whole entry, looked up, one chain of several): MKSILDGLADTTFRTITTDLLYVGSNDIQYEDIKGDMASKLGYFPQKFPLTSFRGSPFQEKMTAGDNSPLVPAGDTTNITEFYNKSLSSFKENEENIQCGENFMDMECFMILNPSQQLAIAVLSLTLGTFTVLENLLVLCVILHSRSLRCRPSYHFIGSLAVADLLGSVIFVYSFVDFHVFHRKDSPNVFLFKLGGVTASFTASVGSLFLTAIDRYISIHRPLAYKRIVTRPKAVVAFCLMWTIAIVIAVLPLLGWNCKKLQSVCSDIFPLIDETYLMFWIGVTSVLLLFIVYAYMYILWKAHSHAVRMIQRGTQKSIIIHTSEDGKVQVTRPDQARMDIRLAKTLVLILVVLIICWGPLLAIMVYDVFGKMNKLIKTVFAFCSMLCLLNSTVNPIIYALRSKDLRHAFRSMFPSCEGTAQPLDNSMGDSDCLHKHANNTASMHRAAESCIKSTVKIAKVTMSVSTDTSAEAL
# T2 sequence (P33535 whole entry): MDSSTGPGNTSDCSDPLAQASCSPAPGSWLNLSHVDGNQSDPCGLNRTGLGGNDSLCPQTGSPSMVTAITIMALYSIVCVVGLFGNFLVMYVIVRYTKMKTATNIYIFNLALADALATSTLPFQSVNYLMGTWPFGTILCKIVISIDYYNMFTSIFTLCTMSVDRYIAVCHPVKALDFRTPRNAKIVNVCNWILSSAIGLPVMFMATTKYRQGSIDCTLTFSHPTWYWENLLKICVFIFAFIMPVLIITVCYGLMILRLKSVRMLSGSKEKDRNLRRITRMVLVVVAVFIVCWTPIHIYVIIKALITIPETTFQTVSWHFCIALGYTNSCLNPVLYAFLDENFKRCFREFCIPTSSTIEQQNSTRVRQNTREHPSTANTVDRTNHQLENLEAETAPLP
# Sequence of Kappa-type opioid receptor (P41144 whole entry): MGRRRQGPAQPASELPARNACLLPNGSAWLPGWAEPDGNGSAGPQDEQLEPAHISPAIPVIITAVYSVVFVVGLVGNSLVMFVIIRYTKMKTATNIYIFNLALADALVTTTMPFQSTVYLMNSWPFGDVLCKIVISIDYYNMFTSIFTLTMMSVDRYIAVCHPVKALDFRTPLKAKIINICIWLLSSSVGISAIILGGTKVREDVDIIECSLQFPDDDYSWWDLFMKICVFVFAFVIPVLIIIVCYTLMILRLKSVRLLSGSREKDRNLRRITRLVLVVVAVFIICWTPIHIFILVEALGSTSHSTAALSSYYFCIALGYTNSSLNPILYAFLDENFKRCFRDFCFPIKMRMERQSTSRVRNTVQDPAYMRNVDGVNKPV
# Sequence of Delta-type opioid receptor (P33533 whole entry): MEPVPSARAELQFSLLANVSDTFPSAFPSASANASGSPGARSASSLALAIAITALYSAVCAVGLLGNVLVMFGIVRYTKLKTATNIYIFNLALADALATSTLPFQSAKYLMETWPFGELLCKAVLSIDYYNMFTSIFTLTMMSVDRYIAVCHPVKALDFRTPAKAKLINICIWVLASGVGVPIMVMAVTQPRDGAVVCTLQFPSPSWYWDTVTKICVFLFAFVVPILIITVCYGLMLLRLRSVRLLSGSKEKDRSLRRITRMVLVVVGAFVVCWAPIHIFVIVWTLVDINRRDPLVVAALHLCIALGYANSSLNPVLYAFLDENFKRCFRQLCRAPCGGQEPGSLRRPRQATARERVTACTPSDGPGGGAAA
# Sequence of Cannabinoid receptor 1 (P20272 whole entry): as the sequence (P20272 whole entry, looked up, one chain of several) above
# Sequence of Cannabinoid receptor 1 (Rattus norvegicus) (P20272 whole entry): as the sequence (P20272 whole entry, looked up, one chain of several) above
# Sequence of Mu-type opioid receptor (Rattus norvegicus) (P33535 whole entry): as the sequence (P33535 whole entry) above
SMILES,Ki (Cannabinoid receptor [1]) [nM],Emax [3] [%],Activity (Rattus norvegicus [4]) [g],Activity (Mus musculus),Activity (Rattus norvegicus [6]) [g],Emax (Rattus norvegicus [7]) [%],EC50 (Cannabinoid receptor 2) [nM],Ki [8] [nM],Emax (Rattus norvegicus [9]) [%],Activity (Rattus norvegicus [10]),Ki [11] [nM],Ki (Mu-type opioid receptor [12]) [nM],EC50 (Cannabinoid receptor 1) [nM],Emax (Rattus norvegicus [13]) [%],EC50 [14] [nM],Emax [15] [%],Ki (Cannabinoid receptor [16]) [nM],other results
COc1ccc2c3c1O[C@H]1/C(=N\OCC(=O)NCCCCCCNC(=O)CCCCCn4cc(C(=O)c5cccc6ccccc56)c5ccccc54)CC[C@@]4(O)[C@@H](C2)N(C)CC[C@]314,34,139,47,Active,42,147,340,263,146,Active,172,18,452,100,215,122,12,EC50 (Mu-type opioid receptor [2]): 397 nM; Emax [5]: 112%
CCCCCn1cc(C(=O)c2cccc3ccccc23)c2ccccc21,3.4,–,42,–,41,163,–,> 10000,–,Active,> 10000,> 10000,–,–,69,–,2.9,Activity [17]: 60%; Kd (Cannabinoid receptor [18]): 3.4 nM; EC50 (Cannabinoid receptor [19]): 36 nM; Kd(app) (Cannabinoid receptor [20]): 6.5 nM; Kdiss [21]: 0.00175 s⁻¹; Emax [22]: 167%; Emax [23]: 1120 fmol/mg; Activity [24]: 65%; K [25]: 0.124 min⁻¹
C[C@@H](NC(=O)[C@@H](N)Cc1ccc(O)cc1)C(=O)NCC(=O)N[C@@H](Cc1ccccc1)C(=O)NCC(=O)NCCCCCn1cc(C(=O)c2cccc3ccccc23)c2ccccc21,251,125,35,Active,39,160,671,134,161,Active,63,–,378,100,114,148,317,–
C[C@@H](NC(=O)[C@@H](N)Cc1ccc(O)cc1)C(=O)NCC(=O)N[C@@H](Cc1ccccc1)C(N)=O,> 10000,–,–,–,–,157,–,–,–,–,173,0.8,–,–,191,–,> 10000,Activity (Rattus norvegicus [26]): Active; Activity (Rattus norvegicus [27]): 43 g; EC50 (Mu-type opioid receptor [28]): 154 nM; Activity (Rattus norvegicus [29]): 40 g

# From ChEMBL document CHEMBL4359826, “Preparation of bivalent agonists for targeting the mu opioid and cannabinoid receptors” (Eur J Med Chem, 2019)
